# Data: ChEMBL document CHEMBL4130487, “A pentanoic acid derivative targeting matrix metalloproteinase-2 (MMP-2) induces apoptosis in a chronic myeloid leukemia cell line” (Eur J Med Chem, 2017)
# The source made the active and inactive calls. No cut-off for these calls is given here.
# Assays:
# K562 [1] = experiment: Cell cycle arrest in human K562 cells assessed as accumulation at G1-phase at 10 uM after 48 hrs by propidium iodide staining based flow cytometry (reference value: 27.5%); assay type: functional
# K562 [2] = experiment: Induction of apoptosis in human K562 cells assessed as necrotic cells at 5 uM after 48 hrs by Annexin V-FITC/propidium iodide staining based flow cytometry (reference value: 0%); assay type: functional
# K562 [3] = experiment: Cell cycle arrest in human K562 cells assessed as accumulation at G1-phase at 5 uM after 48 hrs by propidium iodide staining based flow cytometry (reference value: 27.5%); assay type: functional
# K562 [4] = experiment: Anti-invasive activity against human K562 cells after 24 hrs by CyQuantGR dye based fluorimetric QCM EC matrix assay; assay type: functional, cell-based
# In short: (§1)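 K562 cells (1X10^6 cells/ml) starved overnight in FBS-free medium, then placed in inserts in FBS-free medium with 5% BSA, with 5% FBS medium below as chemoattractant. Treated at 2.5, 5 and 10 μM in triplicate for 24 h alongside an untreated control. Invaded cells were detached, stained with CyQuantGR and read by fluorescence (ex 480/em 520 nm). Results given as % of control, mean ± SD.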
# K562 [5] = experiment: Downregulation of MMP2 protein expression in human K562 cells assessed as MMP2 negative population at 5 uM after 48 hrs by FITC staining based flow cytometry (reference value: 1.6%)
# K562 [6] = experiment: Downregulation of MMP2 protein expression in human K562 cells assessed as MMP2 positive population at 10 uM after 48 hrs by FITC staining based flow cytometry (reference value: 98.4%)
# K562 [7] = experiment: Cell cycle arrest in human K562 cells assessed as accumulation at G1/S-phase at 2.5 uM after 24 hrs by propidium iodide staining based flow cytometry (reference value: 21.8%)
# K562 [8] = experiment: Induction of apoptosis in human K562 cells assessed as late apoptotic cells at 10 uM after 48 hrs by Annexin V-FITC/propidium iodide staining based flow cytometry (reference value: 0.3%); assay type: functional
# K562 [9] = experiment: Cell cycle arrest in human K562 cells assessed as accumulation at G1/S-phase at 5 uM after 48 hrs by propidium iodide staining based flow cytometry (reference value: 21.8%); assay type: functional
# MDA-MB-231 = experiment: Cytotoxicity against human MDA-MB-231 cells assessed as reduction in cell viability after 48 hrs by MTT assay; assay type: functional, cell-based; conditions: MDA-MB-231, 48 h
# In short: (§2)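 A549, MDA-MB-231, K562, U937 and PBMC (PBMC from healthy donors) seeded at 1×10^3 cells/well and left 24 h, then exposed to compounds for 48 h at 37 °C, 5% CO2. Adherent lines were grown in DMEM, the others in RPMI-1640 with 10% heat-inactivated FBS. MTT read-out; viability expressed as % of untreated control. IC50 taken as the concentration giving 50% viability loss.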
# [10] = molecular target: Matrix metalloproteinase-14 (Homo sapiens, UniProt P50281); experiment: Inhibition of recombinant human MMP14 (Tyr112 to Arg298 residues) expressed in Escherichia coli using Ac-Pro-Leu-Gly-S-Leu-Leu-Gly-OEt as substrate after 1 hr measured at 1 min time interval for 30 mins by microplate photometric method
# In short: (§3)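 Commercial MMP kits; compound preincubated with enzyme before chromogenic substrate was added. Reactions at 37 °C for 1 h, with at least six inhibitor concentrations in triplicate. Absorbance at 410 nm read every 1 min for 30 min. NNGH used as reference inhibitor. IC50 taken from semi-logarithmic dose-response plots.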
# U-937 = experiment: Cytotoxicity against human U937 cells assessed as reduction in cell viability after 48 hrs by MTT assay; assay type: functional, cell-based; conditions: U-937, 48 h; in short: as §2
# K562 [11] = experiment: Induction of apoptosis in human K562 cells assessed as early apoptotic cells at 10 uM after 48 hrs by Annexin V-FITC/propidium iodide staining based flow cytometry (reference value: 9.6%); assay type: functional
# K562 [12] = experiment: Cell cycle arrest in human K562 cells assessed as accumulation at G2/M-phase at 10 uM after 24 hrs by propidium iodide staining based flow cytometry (reference value: 35.3%)
# [13] = molecular target: 72 kDa type IV collagenase (Homo sapiens, UniProt P08253); experiment: Inhibition of recombinant human MMP2 (Tyr110 to Asp452 residues) using Ac-Pro-Leu-Gly-S-Leu-Leu-Gly-OEt as substrate after 1 hr measured at 1 min time interval for 30 mins by microplate photometric method; in short: as §3
# Sequence of 72 kDa type IV collagenase (P08253 whole entry): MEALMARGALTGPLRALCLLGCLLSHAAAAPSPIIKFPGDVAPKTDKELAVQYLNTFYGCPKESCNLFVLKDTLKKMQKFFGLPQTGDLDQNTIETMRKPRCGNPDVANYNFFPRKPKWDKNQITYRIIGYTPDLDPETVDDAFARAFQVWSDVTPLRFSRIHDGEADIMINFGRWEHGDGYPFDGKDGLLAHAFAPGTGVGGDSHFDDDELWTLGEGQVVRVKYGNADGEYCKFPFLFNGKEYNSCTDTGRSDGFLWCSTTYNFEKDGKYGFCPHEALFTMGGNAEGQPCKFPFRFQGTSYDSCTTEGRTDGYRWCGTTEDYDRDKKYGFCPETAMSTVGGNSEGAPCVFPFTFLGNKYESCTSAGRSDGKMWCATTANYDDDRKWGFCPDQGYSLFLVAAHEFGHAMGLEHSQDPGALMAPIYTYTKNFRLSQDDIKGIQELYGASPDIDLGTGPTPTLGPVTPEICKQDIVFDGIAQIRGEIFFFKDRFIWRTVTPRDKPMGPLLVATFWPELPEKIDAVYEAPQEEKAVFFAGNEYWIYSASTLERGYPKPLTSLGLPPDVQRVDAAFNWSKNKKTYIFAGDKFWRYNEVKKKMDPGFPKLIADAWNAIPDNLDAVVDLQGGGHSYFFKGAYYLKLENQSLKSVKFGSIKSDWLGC
# Neutrophil collagenase = Neutrophil collagenase (Homo sapiens, UniProt P22894); experiment: Inhibition of recombinant human MMP8 (Phe99 to Gln269 residues) expressed in Escherichia coli using Ac-Pro-Leu-Gly-S-Leu-Leu-Gly-OEt as substrate after 1 hr measured at 1 min time interval for 30 mins by microplate photometric method; in short: as §3
# Sequence of Neutrophil collagenase (P22894 whole entry): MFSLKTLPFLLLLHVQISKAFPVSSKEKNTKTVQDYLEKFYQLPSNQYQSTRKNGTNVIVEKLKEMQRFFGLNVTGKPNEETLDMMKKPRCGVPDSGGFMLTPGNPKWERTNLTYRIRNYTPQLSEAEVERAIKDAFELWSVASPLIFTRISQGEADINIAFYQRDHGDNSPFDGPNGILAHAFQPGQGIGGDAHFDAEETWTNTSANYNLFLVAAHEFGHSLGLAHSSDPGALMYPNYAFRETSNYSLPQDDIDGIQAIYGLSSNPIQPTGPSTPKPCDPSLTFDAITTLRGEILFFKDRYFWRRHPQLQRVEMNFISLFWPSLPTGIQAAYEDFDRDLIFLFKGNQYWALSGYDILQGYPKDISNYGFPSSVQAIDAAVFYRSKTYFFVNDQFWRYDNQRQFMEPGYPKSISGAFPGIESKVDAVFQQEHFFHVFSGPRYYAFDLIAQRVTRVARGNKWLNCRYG
# K562 [14] = experiment: Induction of apoptosis in human K562 cells assessed as early apoptotic cells at 5 uM after 48 hrs by Annexin V-FITC/propidium iodide staining based flow cytometry (reference value: 9.6%); assay type: functional
# K562 [15] = experiment: Anti-invasive activity against human K562 cells at 5 uM after 24 hrs by CyQuantGR dye based fluorimetric QCM EC matrix assay relative to control; assay type: functional; conditions: K562, 24 h; in short: as §1
# K562 [16] = experiment: Induction of apoptosis in human K562 cells assessed as increase in late apoptotic cells at 2.5 to 10 uM after 48 hrs by Annexin V-FITC/propidium iodide staining based flow cytometry relative to control; assay type: functional
# K562 [17] = experiment: Anti-invasive activity against human K562 cells at 10 uM after 24 hrs by CyQuantGR dye based fluorimetric QCM EC matrix assay relative to control; assay type: functional; conditions: K562, 24 h; in short: as §1
# K562 [18] = experiment: Downregulation of MMP2 protein expression in human K562 cells up to 10 uM after 48 hrs by Western blot method; assay type: functional, cell-based
# In short: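 K562 cells (~2×10^6) grown 48 h, then treated. Lysed on ice in Tris-HCl pH 7.5 buffer with CHAPS and glycerol. 50 µg protein run on 12% SDS-PAGE (15% for β-tubulin) and blotted to PVDF. Probed with anti-MMP-2 and anti-β-tubulin (1:1000) overnight at 4 °C, then ALKP secondary antibody and DAB development. Band intensity normalised to β-tubulin; mean ± SD.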
# K562 [19] = experiment: Induction of apoptosis in human K562 cells assessed as necrotic cells at 2.5 uM after 48 hrs by Annexin V-FITC/propidium iodide staining based flow cytometry (reference value: 0%); assay type: functional
# K562 [20] = experiment: Cell cycle arrest in human K562 cells assessed as accumulation at G2/M-phase at 2.5 uM after 24 hrs by propidium iodide staining based flow cytometry (reference value: 35.3%)
# K562 [21] = experiment: Induction of apoptosis in human K562 cells assessed as live cells at 2.5 uM after 48 hrs by Annexin V-FITC/propidium iodide staining based flow cytometry (reference value: 90.1%); assay type: functional
# K562 [22] = experiment: Induction of apoptosis in human K562 cells assessed as late apoptotic cells at 5 uM after 48 hrs by Annexin V-FITC/propidium iodide staining based flow cytometry (reference value: 0.3%); assay type: functional
compound,measurement,setting,value
CCCCCNC(=O)CC[C@H](NS(=O)(=O)c1ccc([N+](=O)[O-])cc1)C(=O)O,Activity,K562 [1],39.8%
same,Activity,K562 [2],0.1%
same,Activity,K562 [3],33.4%
same,Activity,K562 [4],Dose-dependent effect
same,Activity,K562 [5],81.1%
same,Activity,K562 [6],15.6%
same,Activity,K562 [7],20%
same,Activity,K562 [8],10.3%
same,Activity,K562 [9],19.6%
same,IC50,MDA-MB-231,162 µM
same,IC50,[10],436 µM
same,IC50,U-937,32.1 µM
same,Activity,K562 [11],15.4%
same,Activity,K562 [12],23.1%
same,IC50,[13],4.8 µM
same,IC50,Neutrophil collagenase,> 500 µM
same,Activity,K562 [14],15.4%
same,inhibition at 5 µM,K562 [15],14.2%
same,fold change (FC),K562 [16],<=300
same,inhibition at 10 µM,K562 [17],24.1%
same,Activity,K562 [18],Active
same,Activity,K562 [19],0.5%
same,Activity,K562 [20],36%
same,Activity,K562 [21],73.5%
same,Activity,K562 [22],8.5%
